Results published in ChEMBL document CHEMBL1926624, “Secondary metabolites from the roots of Neolitsea daibuensis and their anti-inflammatory activity” (J Nat Prod, 2011).
Values after ≈ are worked out from the molar mass of the structure shown.

Assays:
[1] = biological target: T1, Nitric oxide synthase, inducible (Mus musculus, UniProt P29477); experiment: Inhibition of iNOS-mediated NO production in LPS-stimulated mouse RAW264.7 cells after 24 hrs by Griess reagent method; assay type: cell-based
T1 sequence (P29477 whole entry): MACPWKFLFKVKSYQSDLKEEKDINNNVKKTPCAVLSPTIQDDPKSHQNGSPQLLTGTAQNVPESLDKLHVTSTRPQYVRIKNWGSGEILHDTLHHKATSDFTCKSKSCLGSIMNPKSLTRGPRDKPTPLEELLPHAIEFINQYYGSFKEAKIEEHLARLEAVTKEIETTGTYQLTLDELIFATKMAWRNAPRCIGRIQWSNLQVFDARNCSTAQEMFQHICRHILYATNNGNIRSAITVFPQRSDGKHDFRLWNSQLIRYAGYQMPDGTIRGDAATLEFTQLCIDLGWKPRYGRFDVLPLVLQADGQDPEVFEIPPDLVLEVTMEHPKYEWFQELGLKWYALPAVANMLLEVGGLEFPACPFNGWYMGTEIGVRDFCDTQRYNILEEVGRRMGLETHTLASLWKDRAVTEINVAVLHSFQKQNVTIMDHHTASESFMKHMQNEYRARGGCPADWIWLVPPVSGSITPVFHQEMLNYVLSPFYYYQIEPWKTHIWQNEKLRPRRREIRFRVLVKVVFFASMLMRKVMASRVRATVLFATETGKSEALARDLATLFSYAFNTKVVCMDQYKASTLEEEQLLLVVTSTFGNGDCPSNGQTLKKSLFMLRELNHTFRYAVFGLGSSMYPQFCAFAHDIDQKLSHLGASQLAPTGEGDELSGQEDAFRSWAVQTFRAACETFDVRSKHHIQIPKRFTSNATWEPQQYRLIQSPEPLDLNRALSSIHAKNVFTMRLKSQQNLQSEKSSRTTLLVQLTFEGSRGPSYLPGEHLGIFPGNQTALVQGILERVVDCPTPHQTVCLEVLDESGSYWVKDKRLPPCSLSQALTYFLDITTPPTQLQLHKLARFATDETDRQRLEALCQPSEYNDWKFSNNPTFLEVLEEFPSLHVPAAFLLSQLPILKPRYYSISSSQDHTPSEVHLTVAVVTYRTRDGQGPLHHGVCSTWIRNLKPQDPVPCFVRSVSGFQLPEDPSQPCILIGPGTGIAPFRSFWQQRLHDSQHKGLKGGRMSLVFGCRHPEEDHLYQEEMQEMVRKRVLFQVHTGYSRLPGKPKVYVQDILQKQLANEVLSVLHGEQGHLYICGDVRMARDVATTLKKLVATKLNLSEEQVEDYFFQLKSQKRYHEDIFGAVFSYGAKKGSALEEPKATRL
Method in brief: (§1)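 RAW 264.7 murine macrophages in DMEM with 10% FCS were grown to confluence for 24 h, then held serum-free for 4 h. Test agent, or 0.1% DMSO vehicle, was given with LPS (200 ng/mL) for 24 h. Supernatant nitrite was measured with Griess reagent (10 min, room temperature) at A550 against a NaNO2 standard curve. % inhibition is relative to vehicle+LPS; Emax at 100 μM; IC50 = concentration giving 50% Emax; n = 4−6.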

[2] = biological target: T2, Nitric oxide synthase, inducible (Mus musculus) (UniProt P29477); experiment: Inhibition of iNOS-mediated NO production in LPS-stimulated mouse RAW264.7 cells at 25 uM after 24 hrs by Griess reagent method relative to control; assay type: cell-based
T2 sequence (whole entry): T1 sequence (P29477 whole entry)
Method in brief: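 Confluent RAW 264.7 cells, serum-starved 4 h, received test agent at 25 μM, or 0.1% DMSO vehicle, together with LPS (200 ng/mL) for 24 h. Supernatant nitrite was read by Griess reaction, A550, against a NaNO2 standard curve. Result is maximal inhibition expressed as % of vehicle+LPS nitrite; n = 4−6.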

[3] = Cytotoxicity against mouse RAW264.7 cells assessed as reduction in cell viability after 3 hrs by alamar blue assay; assay type: cell-based
Method in brief: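 Viability was tested in the same RAW 264.7 wells after the supernatant was removed for nitrite. 10% AlamarBlue in DMEM was added and the plates incubated at 37 °C. Absorbance was read at 570/600 nm against cell-free blanks, with LPS+vehicle wells set as 100% viability. CC50 = concentration lowering viability by 50%; mean ± SE.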

RAW264.7 = experiment: Cytotoxicity against mouse RAW264.7 cells assessed as reduction in cell viability at 50 uM after 3 hrs by alamar blue assay; assay type: cell-based; details: raw264.7, 3 h
[4] = Antiinflammatory activity in human neutrophils assessed as inhibition of fMLP-induced superoxide anion production; assay type: functional, cell-based; details: Neutrophil
[5] = Antiinflammatory activity in human neutrophils assessed as inhibition of […] superoxide anion production; assay type: functional, cell-based; details: Neutrophil
[6] = biological target: T2, Nitric oxide synthase, inducible (Mus musculus); experiment: Inhibition of iNOS-mediated NO production in LPS-stimulated mouse RAW264.7 cells after 24 hrs by Griess reagent method relative to control; assay type: cell-based; method in brief: as §1

C=C[C@@]1(C)Cc2occ(C)c2[C@@H]2OC(=O)C(=C)[C@@H]21 [ISOLINDERALACTONE]
IC50 [1]: 0.3 µM | Emax [2]: 100% | CC50 at 3 h [3]: 66.4 µM | Activity (RAW264.7): Toxic

Cc1coc2c1[C@H]1C=C(CC[C@@H]3O[C@@]3(C)C2)C(=O)O1 [PSEUDONEOLINDERANE]
IC50 [4]: 3.21 µg/mL (≈ 12.3 µM) | IC50 [5]: 3.21 µg/mL (≈ 12.3 µM)

COc1cc2c([nH]c3ccc(O)cc32)c(Cc2ccc(O)cc2)n1 [DAIBUCARBOLINE A]
IC50 [1]: 18.4 µM | Emax [6]: 96.1% | inhibition [6]: Dose-dependent effect | CC50 at 3 h [3]: 94.8 µM

N=C(N)NN [PIMAGEDINE]
IC50 [1]: 28.5 µM | Emax [6]: 83.5% | CC50 at 3 h [3]: > 100 µM

C/C1=C\CCC2=C[C@@H](OC2=O)c2c(C)coc2C1 [LINDERALACTONE]
IC50 [4]: 8.48 µg/mL (≈ 34.7 µM) | IC50 [5]: 8.48 µg/mL (≈ 34.7 µM)

COc1cc(O)c2c(=O)c(-c3ccc(O)cc3)coc2c1 [PRUNETIN]
IC50 [1]: 10.5 µM | Emax [6]: 94.8% | CC50 at 3 h [3]: > 100 µM

N=C(NCCC[C@H](N)C(=O)O)N[N+](=O)[O-] [NITROARGININE]
IC50 [1]: 144 µM | Emax [6]: 41.2% | CC50 at 3 h [3]: > 100 µM

COc1cc(O)c2c(c1)O[C@H](c1ccc(O)cc1)CC2=O [SAKURANETIN]
IC50 [1]: 19.6 µM | Emax [6]: 85.2% | CC50 at 3 h [3]: > 100 µM
